The nature of series [1]: Metabolic stability in mouse liver microsomes assessed as parent compound remaining at 1 uM after 30 mins in presence of NADPH by LC/MS/MS analysis. It is filed as ADME, Microsome. The following applies: read-out: Stability. In short, it runs like this:
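Compound at 1 μM final with 0.5 mg/mL microsomal protein in 100 mM phosphate buffer pH 7.4 at 37 °C, started by adding an NADPH-regenerating system. Reactions were quenched with cold acetonitrile at 0 and 30 min and spun down. Supernatant was analysed by LC-MS/MS. The 0-min sample, quenched before NADPH addition, was set as 100%, and percent parent remaining came from peak areas.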
On the technique in general: Liver microsomes are a subcellular fraction often used to study metabolism.

Series [2] deals with Tyrosine-protein kinase ABL1 (Homo sapiens) (UniProt P00519). The series is described as follows: Binding affinity to wild-type human phosphorylated ABL1 (S229 to K512 residues) expressed in mammalian expression system assessed as residual binding level at 1 uM by Kinomescan method relative to control.
In series [3] the target is Bone morphogenetic protein receptor type-1B (Homo sapiens) (UniProt O00238). As to the kind of experiment: Binding affinity to wild-type human partial length BMPR1B (D178 to L502 residues) expressed in mammalian expression system assessed as residual binding level at 1 uM by Kinomescan method relative to control.
Series [4] addresses Citron Rho-interacting kinase (Homo sapiens) (UniProt O14578). The series is described as follows: Binding affinity to wild-type human partial length CIT (M68 to E432 residues) expressed in bacterial expression system assessed as residual binding level at 1 uM by Kinomescan method relative to control.
In series [5] the target is Macrophage colony-stimulating factor 1 receptor (Homo sapiens) (UniProt P07333). The series is described as follows: Binding affinity to wild-type human partial length CSF1R (I564 to S939 residues) expressed in bacterial expression system assessed as residual binding level at 1 uM by Kinomescan method relative to control.
In series [6] the target is Casein kinase I isoform delta (Homo sapiens) (UniProt P48730). The series is described as follows: Binding affinity to wild-type human full length CSNK1D (M1 to K409 residues) expressed in bacterial expression system assessed as residual binding level at 1 uM by Kinomescan method relative to control.
Series [7] deals with Death-associated protein kinase 1 (Homo sapiens) (UniProt P53355). As to the kind of experiment: Binding affinity to wild-type human partial length DAPK1 (M1 to F296 residues) expressed in bacterial expression system assessed as residual binding level at 1 uM by Kinomescan method relative to control.
Series [8] addresses Eukaryotic translation initiation factor 2-alpha kinase 1 (Homo sapiens) (UniProt Q9BQI3). The series is described as follows: Binding affinity to wild-type human partial length EIF2AK1 (Q147 to E603 residues) expressed in mammalian expression system assessed as residual binding level at 1 uM by Kinomescan method relative to control.
Series [9] addresses Ephrin type-A receptor 5 (Homo sapiens) (UniProt P54756). As to the kind of experiment: Binding affinity to wild-type human partial length EPHA5 (T627 to V930 residues) expressed in bacterial expression system assessed as residual binding level at 1 uM by Kinomescan method relative to control.
Series [10] deals with Ephrin type-B receptor 1 (Homo sapiens) (UniProt P54762). The series is described as follows: Binding affinity to wild-type human partial length EPHB1 (P589 to T911 residues) expressed in bacterial expression system assessed as residual binding level at 1 uM by Kinomescan method relative to control.
The target of series [11] is Serine/threonine-protein kinase haspin (Homo sapiens) (UniProt Q8TF76). The series is described as follows: Binding affinity to wild-type human partial length HASPIN (I452 to K798 residues) expressed in mammalian expression system assessed as residual binding level at 1 uM by Kinomescan method relative to control.
Series [12] has as its target Homeodomain-interacting protein kinase 2 (Homo sapiens) (UniProt Q9H2X6). The series is described as follows: Binding affinity to wild-type human partial length HIPK2 (M153 to S564 residues) expressed in mammalian expression system assessed as residual binding level at 1 uM by Kinomescan method relative to control.
For series [13], the target named is Inhibitor of nuclear factor kappa-B kinase subunit epsilon (Homo sapiens) (UniProt Q14164). The series is described as follows: Binding affinity to wild-type human full length IKK-epsilon (M1 to V716 residues) expressed in mammalian expression system assessed as residual binding level at 1 uM by Kinomescan method relative to control. The method in brief: (§1)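 Single-point kinome-wide KINOMEscan binding panel, test compound at 1 μM, run by the provider's standard protocol.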

In series [14] the target is Serine/threonine-protein kinase 38 (Homo sapiens) (UniProt Q15208). As to the kind of experiment: Binding affinity to wild-type human partial length NDR1 (N33 to E449 residues) expressed in mammalian expression system assessed as residual binding level at 1 uM by Kinomescan method relative to control.
The target in series [15] is Serine/threonine-protein kinase Nek5 (Homo sapiens) (UniProt Q6P3R8). As to the kind of experiment: Binding affinity to wild-type human partial length NEK5 (M1 to M279 residues) expressed in bacterial expression system assessed as residual binding level at 1 uM by Kinomescan method relative to control.
The target of series [16] is Serine/threonine-protein kinase PAK 1 (Homo sapiens) (UniProt Q13153). As to the kind of experiment: Binding affinity to wild-type human partial length PAK1 (S149 to H545 residues) expressed in bacterial expression system assessed as residual binding level at 1 uM by Kinomescan method relative to control.
In series [17] the target is Cyclin-dependent kinase 15 (Homo sapiens) (UniProt Q96Q40). The series is described as follows: Binding affinity to wild-type human full length PFTAIRE2 (M1 to W384 residues) expressed in bacterial expression system assessed as residual binding level at 1 uM by Kinomescan method relative to control. The method in brief: as §1
Series [18] has as its target Serine/threonine-protein kinase N2 (Homo sapiens) (UniProt Q16513). The series is described as follows: Binding affinity to wild-type human partial length PKN2 (E634 to C984 residues) expressed in bacterial expression system assessed as residual binding level at 1 uM by Kinomescan method relative to control.
In series [19] the target is Serine/threonine-protein kinase D2 (Homo sapiens) (UniProt Q9BZL6). As to the kind of experiment: Binding affinity to wild-type human partial length PRKD2 (A519 to E838 residues) expressed in bacterial expression system assessed as residual binding level at 1 uM by Kinomescan method relative to control.
Series [20] deals with Serine/threonine-protein kinase SIK2 (Homo sapiens) (UniProt Q9H0K1). The series is described as follows: Binding affinity to wild-type human full length SIK2 (M1 to N926 residues) expressed in bacterial expression system assessed as residual binding level at 1 uM by Kinomescan method relative to control. The method in brief:
as §1

For series [21], the target named is Serine/threonine-protein kinase 16 (Homo sapiens) (UniProt O75716). The series is described as follows: Binding affinity to wild-type human partial length STK16 (G11 to I305 residues) expressed in bacterial expression system assessed as residual binding level at 1 uM by Kinomescan method relative to control.
The target in series [22] is Serine/threonine-protein kinase TBK1 (Homo sapiens) (UniProt Q9UHD2). As to the kind of experiment: Binding affinity to wild-type human full length TBK1 (M1 to L729 residues) expressed in mammalian expression system assessed as residual binding level at 1 uM by Kinomescan method relative to control.
Series [23] has as its target Serine/threonine-protein kinase ULK2 (Homo sapiens) (UniProt Q8IYT8). The series is described as follows: Binding affinity to wild-type human partial length ULK2 (M1 to S301 residues) expressed in mammalian expression system assessed as residual binding level at 1 uM by Kinomescan method relative to control.

SMILES strings stand for the structures.

Chain of Serine/threonine-protein kinase Nek5 (Homo sapiens) (Q6P3R8 whole entry, the tested form may be a part): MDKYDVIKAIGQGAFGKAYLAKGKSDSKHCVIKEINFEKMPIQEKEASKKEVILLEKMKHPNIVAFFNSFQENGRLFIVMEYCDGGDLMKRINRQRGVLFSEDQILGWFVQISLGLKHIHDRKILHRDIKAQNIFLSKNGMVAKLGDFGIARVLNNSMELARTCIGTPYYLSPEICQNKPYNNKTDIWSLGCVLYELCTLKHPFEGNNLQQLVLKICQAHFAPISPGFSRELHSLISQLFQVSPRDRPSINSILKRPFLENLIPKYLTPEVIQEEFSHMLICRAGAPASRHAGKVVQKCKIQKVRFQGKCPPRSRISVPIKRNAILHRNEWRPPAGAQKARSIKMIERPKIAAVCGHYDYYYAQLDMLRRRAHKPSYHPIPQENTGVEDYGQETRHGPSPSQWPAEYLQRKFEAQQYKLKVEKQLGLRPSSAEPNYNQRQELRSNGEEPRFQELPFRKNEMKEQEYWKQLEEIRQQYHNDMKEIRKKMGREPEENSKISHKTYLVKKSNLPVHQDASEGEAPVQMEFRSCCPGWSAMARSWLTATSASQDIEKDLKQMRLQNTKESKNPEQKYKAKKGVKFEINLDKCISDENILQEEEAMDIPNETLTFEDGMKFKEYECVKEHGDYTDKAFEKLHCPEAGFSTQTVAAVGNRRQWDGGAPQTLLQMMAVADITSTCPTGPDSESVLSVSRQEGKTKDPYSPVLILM
Chain of Serine/threonine-protein kinase SIK2 (Homo sapiens) (Q9H0K1 whole entry, looked up, the tested form may be a part): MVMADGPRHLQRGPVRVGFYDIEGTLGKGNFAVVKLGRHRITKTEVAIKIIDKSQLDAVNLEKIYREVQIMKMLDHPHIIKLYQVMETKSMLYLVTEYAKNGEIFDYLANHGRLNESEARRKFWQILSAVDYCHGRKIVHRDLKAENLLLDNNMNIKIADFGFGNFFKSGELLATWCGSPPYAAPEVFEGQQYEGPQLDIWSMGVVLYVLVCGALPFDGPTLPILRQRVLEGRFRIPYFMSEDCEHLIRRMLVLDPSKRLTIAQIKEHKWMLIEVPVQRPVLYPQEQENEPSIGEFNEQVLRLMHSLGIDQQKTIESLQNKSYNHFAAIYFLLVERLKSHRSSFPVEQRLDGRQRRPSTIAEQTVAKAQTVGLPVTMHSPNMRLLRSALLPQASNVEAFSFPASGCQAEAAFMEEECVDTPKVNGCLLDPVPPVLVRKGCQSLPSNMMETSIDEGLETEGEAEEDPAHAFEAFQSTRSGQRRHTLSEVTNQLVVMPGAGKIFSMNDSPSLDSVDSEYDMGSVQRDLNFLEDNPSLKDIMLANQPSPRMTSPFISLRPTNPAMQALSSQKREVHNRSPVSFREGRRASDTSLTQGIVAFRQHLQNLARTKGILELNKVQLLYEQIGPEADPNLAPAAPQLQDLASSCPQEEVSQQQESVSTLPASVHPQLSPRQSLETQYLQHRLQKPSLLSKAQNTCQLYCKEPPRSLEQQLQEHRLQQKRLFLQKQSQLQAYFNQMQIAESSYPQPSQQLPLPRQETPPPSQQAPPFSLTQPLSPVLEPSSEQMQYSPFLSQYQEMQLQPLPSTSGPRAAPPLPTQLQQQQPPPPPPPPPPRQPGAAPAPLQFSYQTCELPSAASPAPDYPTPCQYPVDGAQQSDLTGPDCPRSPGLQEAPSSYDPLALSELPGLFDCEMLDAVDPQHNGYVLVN
Chain of Death-associated protein kinase 1 (Homo sapiens) (P53355 whole entry, looked up, the tested form may be a part): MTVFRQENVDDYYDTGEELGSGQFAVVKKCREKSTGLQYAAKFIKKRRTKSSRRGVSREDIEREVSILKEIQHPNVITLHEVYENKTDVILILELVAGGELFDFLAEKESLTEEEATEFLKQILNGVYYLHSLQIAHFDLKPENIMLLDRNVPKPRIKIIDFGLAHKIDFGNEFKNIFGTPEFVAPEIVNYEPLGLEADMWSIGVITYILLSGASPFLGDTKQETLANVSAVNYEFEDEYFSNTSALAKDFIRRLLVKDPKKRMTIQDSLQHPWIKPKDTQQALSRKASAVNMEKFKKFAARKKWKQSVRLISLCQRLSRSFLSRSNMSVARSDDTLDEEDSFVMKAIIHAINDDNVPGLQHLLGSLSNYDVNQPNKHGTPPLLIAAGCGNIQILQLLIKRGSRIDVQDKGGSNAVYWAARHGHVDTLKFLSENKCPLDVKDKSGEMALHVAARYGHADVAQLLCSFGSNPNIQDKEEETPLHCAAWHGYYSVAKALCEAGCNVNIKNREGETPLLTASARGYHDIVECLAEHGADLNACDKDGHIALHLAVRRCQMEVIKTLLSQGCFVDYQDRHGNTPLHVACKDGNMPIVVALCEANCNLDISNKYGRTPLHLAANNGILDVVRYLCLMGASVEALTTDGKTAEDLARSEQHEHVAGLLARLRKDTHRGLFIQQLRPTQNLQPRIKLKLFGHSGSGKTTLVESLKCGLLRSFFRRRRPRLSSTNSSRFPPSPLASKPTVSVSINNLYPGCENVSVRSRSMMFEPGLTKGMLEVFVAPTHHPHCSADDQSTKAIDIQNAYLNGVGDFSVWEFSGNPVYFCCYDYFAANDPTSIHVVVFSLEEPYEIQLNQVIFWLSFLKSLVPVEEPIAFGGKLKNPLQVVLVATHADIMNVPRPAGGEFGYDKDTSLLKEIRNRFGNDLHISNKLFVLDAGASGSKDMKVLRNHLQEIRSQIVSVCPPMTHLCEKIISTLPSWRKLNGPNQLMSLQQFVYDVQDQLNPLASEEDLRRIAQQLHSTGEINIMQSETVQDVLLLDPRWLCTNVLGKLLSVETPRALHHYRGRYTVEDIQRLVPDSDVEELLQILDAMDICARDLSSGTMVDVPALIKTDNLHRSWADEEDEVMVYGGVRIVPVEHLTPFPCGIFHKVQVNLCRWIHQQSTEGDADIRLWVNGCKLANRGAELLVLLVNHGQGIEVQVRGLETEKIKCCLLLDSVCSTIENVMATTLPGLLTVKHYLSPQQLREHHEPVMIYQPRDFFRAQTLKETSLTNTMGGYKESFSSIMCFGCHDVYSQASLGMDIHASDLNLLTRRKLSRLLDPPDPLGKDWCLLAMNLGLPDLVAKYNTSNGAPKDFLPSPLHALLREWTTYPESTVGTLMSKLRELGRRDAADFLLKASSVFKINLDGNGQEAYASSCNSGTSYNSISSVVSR
Chain of Serine/threonine-protein kinase PAK 1 (Homo sapiens) (Q13153 whole entry, the tested form may be a part): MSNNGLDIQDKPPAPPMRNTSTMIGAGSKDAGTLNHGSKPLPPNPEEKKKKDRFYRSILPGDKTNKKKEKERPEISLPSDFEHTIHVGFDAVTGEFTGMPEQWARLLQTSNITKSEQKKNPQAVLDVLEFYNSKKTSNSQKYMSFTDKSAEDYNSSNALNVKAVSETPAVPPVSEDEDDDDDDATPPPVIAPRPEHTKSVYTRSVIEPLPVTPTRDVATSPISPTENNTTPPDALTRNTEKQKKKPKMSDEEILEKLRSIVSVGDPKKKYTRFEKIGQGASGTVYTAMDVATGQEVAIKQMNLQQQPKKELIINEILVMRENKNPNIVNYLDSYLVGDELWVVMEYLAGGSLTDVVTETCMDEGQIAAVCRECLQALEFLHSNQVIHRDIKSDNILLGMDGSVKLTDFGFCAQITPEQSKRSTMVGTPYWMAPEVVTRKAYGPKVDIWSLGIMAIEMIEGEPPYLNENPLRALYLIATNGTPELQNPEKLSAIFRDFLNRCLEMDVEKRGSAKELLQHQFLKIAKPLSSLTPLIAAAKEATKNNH
Chain of Ephrin type-A receptor 5 (Homo sapiens) (P54756 whole entry, the tested form may be a part): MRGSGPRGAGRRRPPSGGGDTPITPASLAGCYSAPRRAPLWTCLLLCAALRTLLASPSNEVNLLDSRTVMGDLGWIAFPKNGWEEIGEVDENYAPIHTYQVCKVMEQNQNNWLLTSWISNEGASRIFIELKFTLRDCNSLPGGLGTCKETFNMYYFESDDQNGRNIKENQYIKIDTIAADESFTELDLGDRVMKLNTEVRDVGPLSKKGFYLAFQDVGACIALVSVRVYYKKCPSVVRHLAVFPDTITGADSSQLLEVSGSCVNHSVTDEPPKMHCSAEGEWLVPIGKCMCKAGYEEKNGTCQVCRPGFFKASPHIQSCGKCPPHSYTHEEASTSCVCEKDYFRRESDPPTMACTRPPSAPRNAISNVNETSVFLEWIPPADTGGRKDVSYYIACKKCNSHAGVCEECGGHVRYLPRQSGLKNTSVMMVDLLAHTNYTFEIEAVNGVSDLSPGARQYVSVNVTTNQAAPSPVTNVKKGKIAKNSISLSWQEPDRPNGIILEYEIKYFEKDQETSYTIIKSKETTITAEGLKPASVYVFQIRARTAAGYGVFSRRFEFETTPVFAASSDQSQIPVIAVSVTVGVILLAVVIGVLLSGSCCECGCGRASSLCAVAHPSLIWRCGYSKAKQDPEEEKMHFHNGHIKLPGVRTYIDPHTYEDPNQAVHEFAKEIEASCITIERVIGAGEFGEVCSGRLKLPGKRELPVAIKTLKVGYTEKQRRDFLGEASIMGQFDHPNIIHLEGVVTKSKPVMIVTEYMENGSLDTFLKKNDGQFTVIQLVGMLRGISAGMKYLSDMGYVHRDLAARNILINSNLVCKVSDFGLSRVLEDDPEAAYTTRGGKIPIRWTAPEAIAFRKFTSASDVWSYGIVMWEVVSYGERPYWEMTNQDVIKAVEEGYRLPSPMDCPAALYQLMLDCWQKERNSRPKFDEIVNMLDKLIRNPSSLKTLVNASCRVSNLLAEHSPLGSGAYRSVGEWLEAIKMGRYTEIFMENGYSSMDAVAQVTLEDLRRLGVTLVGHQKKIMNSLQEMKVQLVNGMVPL
Chain of Serine/threonine-protein kinase 16 (Homo sapiens) (O75716 whole entry, the tested form may be a part): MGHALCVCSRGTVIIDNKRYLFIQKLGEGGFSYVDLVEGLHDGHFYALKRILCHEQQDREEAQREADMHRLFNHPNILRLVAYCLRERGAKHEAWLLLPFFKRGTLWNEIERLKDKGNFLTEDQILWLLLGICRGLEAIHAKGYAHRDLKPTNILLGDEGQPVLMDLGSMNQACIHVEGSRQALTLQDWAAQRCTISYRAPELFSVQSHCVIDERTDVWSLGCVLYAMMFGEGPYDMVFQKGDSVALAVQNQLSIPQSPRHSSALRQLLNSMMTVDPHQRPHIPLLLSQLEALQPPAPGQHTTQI

On to `C=CC(=O)Nc1cc(Nc2ncc(Cl)c(Nc3ccccc3S(=O)(=O)C(C)C)n2)c(OC)cc1N(C)CCN(C)C`, for which the remaining at 0.5 h, 1 µM in series [1] came out at 12%. Further, the Activity in [2] stood at 7.5%; in series [3], 0%; in series [4] it was 99%; in series [5], 26%; in [6], 82%; in [7] it was 59%. The Activity is 72% in series [8]; 88% in [9]; 38% in [10]; 100% in series [11]; 94% in series [12]; 21% in series [13]. The Activity was 56% in [14]; 80% in series [15]; 65% in series [16]; 90% in [17]; 70% in series [18]; 3.1% in series [19]. In addition, the Activity in series [20] was 38%; in series [21] it was 64%; in [22] it was 21%; in series [23], 4.3%.

Source of the values: ChEMBL document CHEMBL4382192, “Discovery of a potent dual ALK and EGFR T790M inhibitor” (Eur J Med Chem, 2017).
